Assay outcomes deposited in PubChem BioAssay by several laboratories.
This excerpt belongs to a sample that is enriched for hits.
H69AR growth 86K = proliferation blockers of H69AR lung cancer cells, primary screen, cell-based, human, 86K library | H69AR lung tumor viability, ATP luminescence, 72 h; hits give low values | viability, % at 10 µM | 6% of 85,000 active | AID 598, 2007;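 active = viability at or below 40%; inactive = viability above 40%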;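 note: multidrug resistant small cell line overexpressing MRP-1 efflux transporter; 100% = mean luminescence of untreated control wells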
HUVEC prolif 384 = inhibitors of HUVEC proliferation, primary screen, cell-based, 384-well | CellTiter-Glo luminescence, 72 h; hits give low values | viability, % at 10 µM (by protocol) | 1.1% of 86,000 active | AID 648, 2007;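 active = viability at or below 30%; inactive = viability above 30%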;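 note: 100% = median luminescence of DMSO-only cell control wells on each plate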
Pyk2 oligo antag = antagonists of Pyk2 self-association, primary screen, Q293 cells, FERM NanoBiT luminescence, HTS; z-score (the deposit names both 25 µM and 10 µM); Protein-tyrosine kinase 2-beta (Homo sapiens), Q14289; hits give low values; 0.83% of 99,000 active; AID 1347419, 2020;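 active = Z-score of -3 or lower, scaled per plate to the spread of control and sample wells; inactive = z-score above -3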;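 note: negative z-score means lost luminescence so less FERM oligomerization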
Target sequence (Q14289 whole entry, looked up): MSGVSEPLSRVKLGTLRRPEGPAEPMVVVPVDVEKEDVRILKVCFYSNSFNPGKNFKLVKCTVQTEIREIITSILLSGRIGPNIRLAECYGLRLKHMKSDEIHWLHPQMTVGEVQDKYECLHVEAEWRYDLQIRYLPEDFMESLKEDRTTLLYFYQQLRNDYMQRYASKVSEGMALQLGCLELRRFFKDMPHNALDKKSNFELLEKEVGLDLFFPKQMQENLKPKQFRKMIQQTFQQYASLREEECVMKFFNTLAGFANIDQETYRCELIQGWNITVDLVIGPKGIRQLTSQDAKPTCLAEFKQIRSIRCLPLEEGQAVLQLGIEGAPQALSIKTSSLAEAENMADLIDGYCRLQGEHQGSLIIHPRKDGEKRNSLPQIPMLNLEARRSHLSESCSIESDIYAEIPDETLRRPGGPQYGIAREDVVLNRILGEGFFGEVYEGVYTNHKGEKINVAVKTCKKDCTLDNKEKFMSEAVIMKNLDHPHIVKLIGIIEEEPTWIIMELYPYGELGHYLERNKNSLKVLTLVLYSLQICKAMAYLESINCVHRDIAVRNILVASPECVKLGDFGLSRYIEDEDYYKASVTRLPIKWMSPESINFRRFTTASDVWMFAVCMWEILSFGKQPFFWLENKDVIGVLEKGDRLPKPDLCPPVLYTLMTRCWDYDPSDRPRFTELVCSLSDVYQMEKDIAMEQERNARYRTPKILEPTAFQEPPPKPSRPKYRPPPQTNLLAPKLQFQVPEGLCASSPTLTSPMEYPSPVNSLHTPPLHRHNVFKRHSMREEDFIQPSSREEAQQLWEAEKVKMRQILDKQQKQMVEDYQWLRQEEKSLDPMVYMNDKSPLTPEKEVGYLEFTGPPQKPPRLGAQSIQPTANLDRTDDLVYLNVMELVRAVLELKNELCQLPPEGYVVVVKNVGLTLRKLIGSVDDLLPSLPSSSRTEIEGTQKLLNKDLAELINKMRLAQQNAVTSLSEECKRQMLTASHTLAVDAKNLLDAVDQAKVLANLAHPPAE
bCat KO growth = primary screen for growth suppressors in beta-catenin knockout HCT116 cells (colon tumor, human); viability, % at 10 µM; HCT116 beta-catenin knockout viability, CellTiter-Glo, 60 h; hits give low values; AID 818, 2007; 1.5% of 140,000 active;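 active = viability at or under a set limit, the compound median less 4 SD, cut at about 6% in these data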;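 note: 0% = Hyamine 1622 control at 20 µM and 100% = untreated cell control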
PTEN del growth = growth suppression of PTEN-null HCT116, primary screen, cell-based, CellTiter-Glo; HCT116 PTEN-null viability, 60 h; hits give low values; viability, % at 10 µM; 1.2% of 140,000 active; AID 827, 2007;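 active = viability at or below a set limit, 4 SD under the median of all tested compounds, cut at about 3.7% in these data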;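 note: PTEN knockout HCT116 line with beta catenin targeted HCT116 as companion control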
Fibroblast inh = antiproliferative effect on LL 47 fibroblasts – human, LL 47 cells, CellTiter-Glo luminescence, primary screen; AID 719, 2007; LL 47 human lung fibroblast viability, ATP luminescence; hits give low values; 1.1% of 85,000 active; viability, % at 10 µM;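 active = viability at or below 50% in the single dose screen; inactive = viability above 50%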;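 note: compound exposure lasted 72 h before the ATP readout; 100% = median luminescence of untreated cell-only wells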
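Material: Human LL 47 lung fibroblast cells | Input: 1,150 cells/well | Buffer or medium: IMEM plus 15% FBS | Compound dosing: 0.1% DMSO in all compound wells | Times: Overnight cell rest, 72 h compound treatment at 37 °C | Signal: CellTiter-Glo luminescence measuring cellular ATP | Measure: % viability versus median cells-only luminescence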
Numbers without * were called inactive.

For Cc1nc2ccccc2n1/N=C/c1ccc([N+](=O)[O-])s1 the results were bCat KO growth 1.5* and PTEN del growth 1.7*.
For O=C(Nc1ccc(Br)cn1)C1CCCN1S(=O)(=O)c1ccccc1 (stereo unspecified) the results were H69AR growth 86K 89, HUVEC prolif 384 102, Pyk2 oligo antag 0.59, bCat KO growth 85, PTEN del growth 81 and Fibroblast inh 91.
Screening CCOc1ccc(C2=C/C(=C/c3cccnc3)C(=O)O2)cc1 returned Pyk2 oligo antag -0.9, bCat KO growth 100 and PTEN del growth 99.
For CC(=O)Nc1ccc(S(=O)(=O)NCC(=O)OC(C)c2ccccc2Cl)cc1 (stereo unspecified) the results were Pyk2 oligo antag 0.64, bCat KO growth 71 and PTEN del growth 67.
Screening COC(=O)c1cc(N2C(=O)C3C(C2=O)C2(C)C=CC3(C)O2)ccc1Cl (stereo unspecified) returned H69AR growth 86K 0.7*, HUVEC prolif 384 61, bCat KO growth 90, PTEN del growth 90 and Fibroblast inh 58.
Screening Cc1ccc(-c2cc(-c3ccc(C)o3)nc(N)c2C#N)cc1 returned H69AR growth 86K 37*, HUVEC prolif 384 80, Pyk2 oligo antag -0.55, bCat KO growth 64, PTEN del growth 73 and Fibroblast inh 96.
For CC(C)(C)OC(=O)COc1cc(OCC(=O)OC(C)(C)C)c2c(=O)cc(-c3ccccc3)oc2c1 the results were Pyk2 oligo antag -2.6, bCat KO growth 1.5* and PTEN del growth 1.7*.
For O=C(CSc1oc(-c2ccc(F)cc2)nc1S(=O)(=O)c1ccc(F)cc1)NCC1CCCO1 (stereo unspecified) the results were H69AR growth 86K 49, HUVEC prolif 384 61, Pyk2 oligo antag -0.67, bCat KO growth 21, PTEN del growth 9 and Fibroblast inh 14*.
For O=C(NCCO)C1(c2ccc(Cl)cc2)CCCC1 the results were Pyk2 oligo antag -0.01, bCat KO growth 84 and PTEN del growth 86.
CC(C)(C)c1ccc(/C=C/C(=O)c2ccc(NC3=NCCCS3)cc2)cc1 was read as bCat KO growth 1.1* and PTEN del growth 0.9*.
Screening Cc1ccsc1C1NC(=O)c2ccccc2N1 (stereo unspecified) returned H69AR growth 86K 23*, HUVEC prolif 384 63, Pyk2 oligo antag 0.1, bCat KO growth 72, PTEN del growth 74 and Fibroblast inh 88.
Screening C/C(=N\O)c1ccccc1C(=O)O returned H69AR growth 86K 57, HUVEC prolif 384 113, Pyk2 oligo antag -3.3*, bCat KO growth 87, PTEN del growth 89 and Fibroblast inh 107.
Cc1nn(Cc2ccc(Cl)cc2Cl)c(C)c1NC(=O)CCl was read as H69AR growth 86K 1.6*, HUVEC prolif 384 75, Pyk2 oligo antag -0.01, bCat KO growth 11, PTEN del growth 9 and Fibroblast inh 23*.
`COc1ccc2cc(C(=O)NCc3ccco3)c(=O)oc2c1` gave H69AR growth 86K 99, HUVEC prolif 384 117, Pyk2 oligo antag 0.64, bCat KO growth 87, PTEN del growth 93 and Fibroblast inh 107.
`Clc1ccccc1Cn1nnc2c(Nc3ccccc3)ncnc21` gave HUVEC prolif 384 101, Pyk2 oligo antag -2.2, bCat KO growth 94, PTEN del growth 91 and Fibroblast inh 99.
`COc1cc(/C=C/C(=O)c2ccc(C)cc2)ccc1OCC#N` gave bCat KO growth 5.6* and PTEN del growth 2.0*.
`CNC(=O)Cn1nc(-c2ccc(C)c(S(=O)(=O)N(C)C)c2)c2ccccc2c1=O` gave H69AR growth 86K 77, HUVEC prolif 384 93, Pyk2 oligo antag -0.44, bCat KO growth 85, PTEN del growth 112 and Fibroblast inh 109.
`Cc1ccc(-c2nn3c(-c4ccco4)nnc3c3ccccc23)cc1S(=O)(=O)NCC1CCCO1` (stereo unspecified) gave H69AR growth 86K 16*, HUVEC prolif 384 72, Pyk2 oligo antag -1.1, bCat KO growth 69, PTEN del growth 45 and Fibroblast inh 89.
Screening COc1cc2c(cc1NC(=O)CSc1nnc(Cc3cccs3)n1C)oc1ccccc12 returned H69AR growth 86K 3.9*, HUVEC prolif 384 58, Pyk2 oligo antag -1.7, bCat KO growth 87, PTEN del growth 95 and Fibroblast inh 94.
`CC1CCN(c2c(NCc3ccc(C(=O)N4c5ccccc5CC4C)cc3)c(=O)c2=O)CC1` (stereo unspecified) gave H69AR growth 86K 34*, HUVEC prolif 384 86, bCat KO growth 77, PTEN del growth 86 and Fibroblast inh 92.
`Cc1sc2nc(SCC(=O)C(C)(C)C)n(Cc3ccco3)c(=O)c2c1C` gave H69AR growth 86K 92, HUVEC prolif 384 64, Pyk2 oligo antag -0.06, bCat KO growth 15, PTEN del growth 18 and Fibroblast inh 49*.
`CCC/C(C)=N/NC(=O)c1ccccc1O` gave bCat KO growth 91 and PTEN del growth 90.
For N#CCCN(C(=O)COC(=O)c1ccc(CNS(=O)(=O)c2ccc(F)c(Cl)c2)cc1)c1ccc(F)cc1 the results were bCat KO growth 62 and PTEN del growth 57.
CCOC(=O)N1CCC(n2c(SCC(=O)N3CCC(C)CC3)nc3ccccc3c2=O)CC1 was read as H69AR growth 86K 30*, HUVEC prolif 384 88, Pyk2 oligo antag -1.1, bCat KO growth 43, PTEN del growth 53 and Fibroblast inh 105.
For Cc1ccc2[nH]c(C)c(CCNC(=O)c3cc4cc([N+](=O)[O-])ccc4oc3=O)c2c1 the results were bCat KO growth 59 and PTEN del growth 57.
CCCCOc1ccc(C(=O)Nc2ccc(N3CCN(C)CC3)cc2)cc1 was read as H69AR growth 86K 23*, HUVEC prolif 384 32, Pyk2 oligo antag -0.33, bCat KO growth 1.5*, PTEN del growth 1.8* and Fibroblast inh 28*.
`Cc1cc2nc(C3CCN(Cc4nnnn4Cc4ccccc4)CC3)[nH]c2cc1C` gave Pyk2 oligo antag -0.92, bCat KO growth 28 and PTEN del growth 25.
For CN(C)/C=C/C(=O)c1ccc(N2CCN(c3ncc(C(F)(F)F)cc3Cl)CC2)cc1 the results were H69AR growth 86K 0.8*, HUVEC prolif 384 2.3*, Pyk2 oligo antag -0.68, bCat KO growth 2.1*, PTEN del growth 10 and Fibroblast inh 52.
CC(C)(C)n1ncc2c(=O)n(CC(=O)NCc3ccccc3)cnc21 was read as H69AR growth 86K 24*, HUVEC prolif 384 58, Pyk2 oligo antag -0.93, bCat KO growth 36, PTEN del growth 32 and Fibroblast inh 80.
COC(=O)c1ccc2c(c1)N(Cc1nc(-c3cccc(Cl)c3)oc1C)C(=O)C1CCCN21 (stereo unspecified) was read as H69AR growth 86K 68, HUVEC prolif 384 83 and Fibroblast inh 85.
